In ChEMBL document CHEMBL2062417, “Biotinylated quercetin as an intrinsic photoaffinity proteomics probe for the identification of quercetin target proteins” (Bioorg Med Chem, 2011):
Active and inactive are the calls of the source.

What was measured:
[1] = target: T1, Ubiquitin-like modifier-activating enzyme 1 (Homo sapiens) (UniProt P22314); test: Binding affinity to UBA1 in human Jurkat cells at 150 uM followed by UV irradiation for 30 mins with Wood's glass filtered medium pressure mercury arc light prior to cell lysis measured after denaturing wash by SDS-PAGE based pull down assay
T1 sequence (whole entry): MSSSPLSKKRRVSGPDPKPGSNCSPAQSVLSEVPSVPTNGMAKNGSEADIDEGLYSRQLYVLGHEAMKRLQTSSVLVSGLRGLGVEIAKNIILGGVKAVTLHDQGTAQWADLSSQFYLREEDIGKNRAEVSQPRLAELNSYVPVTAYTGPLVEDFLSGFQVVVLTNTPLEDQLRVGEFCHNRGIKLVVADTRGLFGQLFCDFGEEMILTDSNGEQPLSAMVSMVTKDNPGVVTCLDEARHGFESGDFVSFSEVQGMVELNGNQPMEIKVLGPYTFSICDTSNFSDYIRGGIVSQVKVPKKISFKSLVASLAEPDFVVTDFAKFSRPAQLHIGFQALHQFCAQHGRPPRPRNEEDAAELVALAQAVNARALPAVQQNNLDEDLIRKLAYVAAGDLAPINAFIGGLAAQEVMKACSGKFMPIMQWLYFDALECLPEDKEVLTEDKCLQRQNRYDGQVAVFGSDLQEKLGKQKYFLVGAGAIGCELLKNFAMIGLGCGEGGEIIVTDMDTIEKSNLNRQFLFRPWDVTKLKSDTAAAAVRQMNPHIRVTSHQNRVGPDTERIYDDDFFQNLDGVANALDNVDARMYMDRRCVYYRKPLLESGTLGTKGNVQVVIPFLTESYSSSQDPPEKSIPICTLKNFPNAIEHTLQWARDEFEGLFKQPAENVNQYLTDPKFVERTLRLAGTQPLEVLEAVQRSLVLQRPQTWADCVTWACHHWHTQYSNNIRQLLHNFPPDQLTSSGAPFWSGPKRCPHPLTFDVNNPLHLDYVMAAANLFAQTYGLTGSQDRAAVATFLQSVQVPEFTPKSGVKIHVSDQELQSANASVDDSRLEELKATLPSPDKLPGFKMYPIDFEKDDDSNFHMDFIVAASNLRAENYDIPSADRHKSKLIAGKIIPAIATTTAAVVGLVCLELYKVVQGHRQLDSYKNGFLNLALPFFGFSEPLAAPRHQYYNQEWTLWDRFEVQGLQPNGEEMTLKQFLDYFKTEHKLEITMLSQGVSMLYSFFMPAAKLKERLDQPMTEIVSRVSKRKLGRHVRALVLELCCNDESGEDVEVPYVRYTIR
In short: (§1)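 Jurkat cells were grown in RPMI with 10% FBS (about 15×10^6 cells) and treated 2 h with 150 μM BioQ in 3% aqueous DMSO. They were heat-shocked at 43 °C for 30 min, recovered 1 h at 37 °C, and UV-irradiated (320–400 nm, peak 365 nm, 30 min, 4 °C) before or after sonication lysis. Streptavidin-agarose capture ran 1 h. Beads were washed ≥3× with lysis buffer or 2% SDS Tris pH 7.4, boiled, run on 12% SDS-PAGE and silver-stained.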

[2] = target: T1, Ubiquitin-like modifier-activating enzyme 1 (Homo sapiens); test: Binding affinity to UBA1 in human Jurkat cells at 150 uM followed by UV irradiation for 30 mins with Wood's glass filtered medium pressure mercury arc light after cell lysis measured after denaturing wash by SDS-PAGE based pull down assay; in short: as §1
[3] = target: Heat shock protein HSP 90-alpha (Homo sapiens) (UniProt P07900); test: Binding affinity to HSP90AA1 in human Jurkat cells at 150 uM followed by UV irradiation for 30 mins with Wood's glass filtered medium pressure mercury arc light prior to cell lysis measured after denaturing wash by LC-MS/MS based pull down assay
In short: (§2)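 Silver-stained bands from cells irradiated before lysis were excised, destained, reduced with 10 mM DTT, alkylated with 50 mM iodoacetamide and digested with trypsin overnight. Peptides were extracted in 1% TFA/50% acetonitrile. Nano-C18 LC used a 2–50% acetonitrile gradient with 0.1% formic acid over 50 min at 260 nL/min, followed by MS/MS identification.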

[4] = target: T2, Splicing factor 3B subunit 3 (Homo sapiens) (UniProt Q15393); test: Binding affinity to SF3B3 in human Jurkat cells at 150 uM followed by UV irradiation for 30 mins with Wood's glass filtered medium pressure mercury arc light prior to cell lysis measured after denaturing wash by SDS-PAGE based pull down assay; in short: as §1
T2 sequence (whole entry): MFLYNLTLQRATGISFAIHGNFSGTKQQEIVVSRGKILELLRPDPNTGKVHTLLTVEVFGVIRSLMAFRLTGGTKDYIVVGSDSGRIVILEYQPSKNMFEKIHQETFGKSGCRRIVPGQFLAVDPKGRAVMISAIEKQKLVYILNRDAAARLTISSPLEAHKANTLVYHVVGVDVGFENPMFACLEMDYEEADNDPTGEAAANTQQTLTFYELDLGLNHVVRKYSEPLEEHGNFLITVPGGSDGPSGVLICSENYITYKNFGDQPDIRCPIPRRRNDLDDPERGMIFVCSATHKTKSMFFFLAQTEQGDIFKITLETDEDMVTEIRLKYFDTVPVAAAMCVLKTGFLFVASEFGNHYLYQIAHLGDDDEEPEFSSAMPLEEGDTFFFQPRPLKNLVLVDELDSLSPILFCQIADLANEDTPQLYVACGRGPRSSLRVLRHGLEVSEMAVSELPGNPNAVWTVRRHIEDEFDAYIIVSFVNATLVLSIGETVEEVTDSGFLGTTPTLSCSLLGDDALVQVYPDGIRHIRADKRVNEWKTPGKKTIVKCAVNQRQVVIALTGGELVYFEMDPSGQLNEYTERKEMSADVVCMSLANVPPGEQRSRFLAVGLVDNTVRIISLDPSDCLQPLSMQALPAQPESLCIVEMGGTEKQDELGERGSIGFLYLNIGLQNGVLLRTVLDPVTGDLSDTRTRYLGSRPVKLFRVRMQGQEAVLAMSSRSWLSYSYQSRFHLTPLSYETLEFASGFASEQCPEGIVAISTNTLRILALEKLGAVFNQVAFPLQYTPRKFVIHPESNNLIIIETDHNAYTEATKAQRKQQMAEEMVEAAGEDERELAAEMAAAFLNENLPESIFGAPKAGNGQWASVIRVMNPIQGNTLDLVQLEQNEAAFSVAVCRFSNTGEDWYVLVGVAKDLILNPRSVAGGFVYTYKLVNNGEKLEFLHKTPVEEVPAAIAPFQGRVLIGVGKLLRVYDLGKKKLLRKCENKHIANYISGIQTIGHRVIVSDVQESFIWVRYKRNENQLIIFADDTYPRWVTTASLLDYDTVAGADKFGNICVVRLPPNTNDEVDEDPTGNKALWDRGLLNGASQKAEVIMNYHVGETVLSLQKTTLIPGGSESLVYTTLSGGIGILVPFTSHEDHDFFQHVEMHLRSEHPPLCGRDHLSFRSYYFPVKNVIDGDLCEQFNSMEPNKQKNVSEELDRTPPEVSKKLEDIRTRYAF

[5] = target: ATP synthase F(1) complex subunit beta, mitochondrial (Homo sapiens) (UniProt P06576); test: Binding affinity to ATP5B in human Jurkat cells at 150 uM followed by UV irradiation for 30 mins with Wood's glass filtered medium pressure mercury arc light prior to cell lysis measured after denaturing wash by LC-MS/MS based pull down assay; in short: as §2

Measured: Activity

ATP synthase F(1) complex subunit beta, mitochondrial (Homo sapiens), sequence (P06576 whole entry, one chain of several): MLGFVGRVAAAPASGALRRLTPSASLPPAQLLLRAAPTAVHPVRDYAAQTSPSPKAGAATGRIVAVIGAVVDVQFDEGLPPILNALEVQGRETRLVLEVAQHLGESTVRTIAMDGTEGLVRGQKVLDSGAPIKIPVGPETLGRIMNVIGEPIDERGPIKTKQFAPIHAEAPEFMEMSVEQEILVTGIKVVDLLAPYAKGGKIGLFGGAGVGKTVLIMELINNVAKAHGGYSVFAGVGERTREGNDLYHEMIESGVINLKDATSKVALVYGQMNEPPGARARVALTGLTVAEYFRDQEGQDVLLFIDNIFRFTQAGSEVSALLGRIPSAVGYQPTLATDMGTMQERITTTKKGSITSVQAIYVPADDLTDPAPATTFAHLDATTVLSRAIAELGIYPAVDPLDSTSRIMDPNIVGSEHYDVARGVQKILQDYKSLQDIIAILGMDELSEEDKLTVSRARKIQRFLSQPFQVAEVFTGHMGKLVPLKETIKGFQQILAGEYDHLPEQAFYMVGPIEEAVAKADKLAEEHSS

O=C(CCCC[C@@H]1SC[C@@H]2NC(=O)N[C@@H]21)NCCOCCOCCNC(=O)COc1cc(O)c2c(=O)c(O)c(-c3ccc(O)c(O)c3)oc2c1
active: all assays above
